Publication PMC3176992 (Molecular psychiatry, 2010)
“Also recorded” adds a separate entry of the source. Peptide text beside a SMILES is read from it. * marks the point of attachment. Cbz = O=C(OCc1ccccc1)*

Tests used:
TNIK = TNIK level and phosphorylation in primary hippocampal neurons; assay type: cell-based, rat; settings: 10 µM MG132 or 25 µg/ml leupeptin for 7 h, then 10 µM peptide 40 min; N=4
GluR1 = GluR1 level in primary hippocampal neurons; assay type: cell-based, rat; settings: 10 µM MG132 or 25 µg/ml leupeptin for 7 h, then 10 µM peptide 40 min; N=4
PSD-95 = PSD-95 level in primary hippocampal neurons; assay type: cell-based, rat; settings: 10 µM MG132 or 25 µg/ml leupeptin for 7 h, then 10 µM peptide 40 min; N=4
HA-TNIK = test: Co-immunoprecipitation of DISC1 with TNIK from HEK293 cells; assay type: binding, human; settings: HA-TNIK and Myc-DISC1 construct coexpressed in HEK293 cells
Summary of the method: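 HEK293 cells in DMEM with 10% heat-inactivated FBS, seeded at 40–80% density and transfected 24 h later (Lipofectamine 2000). Lysed in co-IP buffer (50 mM Tris-Cl pH 7.5, 150 mM NaCl, 1 mM EDTA, 1% Triton X-100) with protease/phosphatase inhibitors, 30 min at 4 °C, then cleared at 12000 g. Protein G beads loaded with 1–3 µg antibody for 1 h, incubated with lysate 2 h to overnight at 4 °C, washed, and run on 4–12% Bis-Tris gels for western blot.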

TNIK in NIH3T3 cells = test: TNIK-induced cell rounding assay; assay type: cell-based; settings: for inhibition of TNIK-induced cell rounding: NIH3T3 cells co-transfected with HA-TNIK WT and DISC1 construct
Summary of the method: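 NIH3T3 cells in DMEM with 10% heat-inactivated FBS, seeded at 40–80% density and co-transfected 24 h later (Lipofectamine 2000) with HA-tagged TNIK and Myc-tagged DISC1 constructs. Immunofluorescence staining with anti-HA/anti-Myc antibodies. Rounding was scored as cell length-to-breadth ratio measured from TNIK (HA) staining.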

Molecule: CC(=O)N[C@@H](CC(C)C)C(=O)N[C@@H](CC(C)C)C(=O)N[C@H](C=O)CCCNC(=N)N [leupeptin]
- dephosphorylation of TNIK at S769, with inhibitor pretreatment (TNIK): neither affected by MG132 or leupeptin
- DISCpep-WT-tat-induced loss of GluR1, with inhibitor pretreatment (GluR1): a reciprocal effect observed for GluR1; also recorded: rescued
- DISCpep-WT-tat-induced loss of PSD-95, with inhibitor pretreatment (PSD-95): not leupeptin

Molecule: CC(C)C[C@@H](C=O)NC(=O)[C@H](CC(C)C)NC(=O)[C@H](CC(C)C)NC(=O)OCc1ccccc1 [MG132] (Cbz-Leu-Leu-Leu-aldehyde)
- dephosphorylation of TNIK at S764, with inhibitor pretreatment (TNIK): not affected by MG132
- dephosphorylation of TNIK at S769, with inhibitor pretreatment (TNIK): neither affected by MG132 or leupeptin
- DISCpep-WT-tat-induced loss of GluR1, with inhibitor pretreatment (GluR1): a reciprocal effect observed for GluR1; also recorded: GluR1 degradation still occurred
- DISCpep-WT-tat-induced loss of PSD-95, with inhibitor pretreatment (PSD-95): blocked by MG132; also recorded: rescued

B1: DISC1 ΔTNIK: DISC1 with amino acids 329–350 deleted, expressed from plasmid (protein)
chain: MPGGGPQGAPAAAGGGGVSHRAGSRDCLPPAACFRRRRLARRPGYMRSSTGPGIGFLSPAVGTLFRFPGGVSGEESHHSESRARQCGLDSRGLLVRSPVSKSAAAPTVTSVRGTSAHFGIQLRGGTRLPDRLSWPCGPGSAGWQQEFAAMDSSETLDASWEAACSDGARRVRAAGSLPSAELSSNSCSPGCGPEVPPTPPGSHSAFTSSFSFIRLSLGSAGERGEAEGCPPSREAESHCQSPQEMGAKAASLDGPHEDPRCLSRPFSLLATRVSADLAQAARNSSRPERDMHSLPDMDPGSSSSLDPSLAGCGGDGSSGSGDAHSWDTISLRLKLQKLQEDAVENDDYDKAETLQQRLEDLEQEKISLHFQLPSRQPALSSFLGHLAAQVQAALRRGATQQASGDDTHTPLRMEPRLLEPTAQDSLHVSITRRDWLLQEKQQLQKEIEALQARMFVLEAKDQQLRREIEEQEQQLQWQGCDLTPLVGQLSLGQLQEVSKALQDTLASAGQIPFHAEPPETIRSLQERIKSLNLSLKEITTKVCMSEKFCSTLRKKVNDIETQLPALLEAKMHAISGNHFWTAKDLTEEIRSLTSEREGLEGLLSKLLVLSSRNVKKLGSVKEDYNRLRREVEHQETAYETSVKENTMKYMETLKNKLCSCKCPLLGKVWEADLEACRLLIQSLQLQEARGSLSVEDERQMDDLEGAAPPIPPRLHSEDKRKTPLKVLEEWKTHLIPSLHCAGGEQKEESYILSAELGEKCEDIGKKLLYLEDQLHTAIHSHDEDLIQSLRRELQMVKETLQAMILQLQPAKEAGEREAAASCMTAGVHEAQA
modifications: left off: Myc, end not stated, kept
- interaction with TNIK (co-IP) (HA-TNIK; listed as Myc-DISC1 ΔTNIK): abolition of interaction with TNIK

B2: DISC1 AS1: DISC1 containing the mutation VLR336–338AAA, expressed from plasmid (protein)
chain: MPGGGPQGAPAAAGGGGVSHRAGSRDCLPPAACFRRRRLARRPGYMRSSTGPGIGFLSPAVGTLFRFPGGVSGEESHHSESRARQCGLDSRGLLVRSPVSKSAAAPTVTSVRGTSAHFGIQLRGGTRLPDRLSWPCGPGSAGWQQEFAAMDSSETLDASWEAACSDGARRVRAAGSLPSAELSSNSCSPGCGPEVPPTPPGSHSAFTSSFSFIRLSLGSAGERGEAEGCPPSREAESHCQSPQEMGAKAASLDGPHEDPRCLSRPFSLLATRVSADLAQAARNSSRPERDMHSLPDMDPGSSSSLDPSLAGCGGDGSSGSGDAHSWDTLLRKWEPAAADCLLRNRRQMEVISLRLKLQKLQEDAVENDDYDKAETLQQRLEDLEQEKISLHFQLPSRQPALSSFLGHLAAQVQAALRRGATQQASGDDTHTPLRMEPRLLEPTAQDSLHVSITRRDWLLQEKQQLQKEIEALQARMFVLEAKDQQLRREIEEQEQQLQWQGCDLTPLVGQLSLGQLQEVSKALQDTLASAGQIPFHAEPPETIRSLQERIKSLNLSLKEITTKVCMSEKFCSTLRKKVNDIETQLPALLEAKMHAISGNHFWTAKDLTEEIRSLTSEREGLEGLLSKLLVLSSRNVKKLGSVKEDYNRLRREVEHQETAYETSVKENTMKYMETLKNKLCSCKCPLLGKVWEADLEACRLLIQSLQLQEARGSLSVEDERQMDDLEGAAPPIPPRLHSEDKRKTPLKVLEEWKTHLIPSLHCAGGEQKEESYILSAELGEKCEDIGKKLLYLEDQLHTAIHSHDEDLIQSLRRELQMVKETLQAMILQLQPAKEAGEREAAASCMTAGVHEAQA
modifications: left off: Myc, end not stated, kept
- inhibition of TNIK-induced cell rounding (TNIK in NIH3T3 cells): could not inhibit TNIK in cell-based assays
- interaction with TNIK (co-IP) (HA-TNIK; listed as Myc-DISC1 AS1): only showed a weak interaction with TNIK

B3: DISC1 WT: wild-type human DISC1 expressed from plasmid (protein)
chain: MPGGGPQGAPAAAGGGGVSHRAGSRDCLPPAACFRRRRLARRPGYMRSSTGPGIGFLSPAVGTLFRFPGGVSGEESHHSESRARQCGLDSRGLLVRSPVSKSAAAPTVTSVRGTSAHFGIQLRGGTRLPDRLSWPCGPGSAGWQQEFAAMDSSETLDASWEAACSDGARRVRAAGSLPSAELSSNSCSPGCGPEVPPTPPGSHSAFTSSFSFIRLSLGSAGERGEAEGCPPSREAESHCQSPQEMGAKAASLDGPHEDPRCLSRPFSLLATRVSADLAQAARNSSRPERDMHSLPDMDPGSSSSLDPSLAGCGGDGSSGSGDAHSWDTLLRKWEPVLRDCLLRNRRQMEVISLRLKLQKLQEDAVENDDYDKAETLQQRLEDLEQEKISLHFQLPSRQPALSSFLGHLAAQVQAALRRGATQQASGDDTHTPLRMEPRLLEPTAQDSLHVSITRRDWLLQEKQQLQKEIEALQARMFVLEAKDQQLRREIEEQEQQLQWQGCDLTPLVGQLSLGQLQEVSKALQDTLASAGQIPFHAEPPETIRSLQERIKSLNLSLKEITTKVCMSEKFCSTLRKKVNDIETQLPALLEAKMHAISGNHFWTAKDLTEEIRSLTSEREGLEGLLSKLLVLSSRNVKKLGSVKEDYNRLRREVEHQETAYETSVKENTMKYMETLKNKLCSCKCPLLGKVWEADLEACRLLIQSLQLQEARGSLSVEDERQMDDLEGAAPPIPPRLHSEDKRKTPLKVLEEWKTHLIPSLHCAGGEQKEESYILSAELGEKCEDIGKKLLYLEDQLHTAIHSHDEDLIQSLRRELQMVKETLQAMILQLQPAKEAGEREAAASCMTAGVHEAQA
modifications: left off: Myc, end not stated, kept
- inhibition of TNIK-induced cell rounding (TNIK in NIH3T3 cells): unable to induce cell rounding; also recorded: inhibits TNIK-induced cell rounding
- length-to-breadth ratio of cells (TNIK in NIH3T3 cells; NIH3T3 cells, co-expressed with TNIK, versus empty vector, N>30): significantly increased the average length-to-breadth ratio of a cell
- interaction with TNIK (co-IP) (HA-TNIK): co-immunoprecipitates with HA-TNIK
